Experimental data published in publication PMC9298314 (The Febs Journal, 2021).
Peptide text beside a SMILES is read from it.

Key:
MDA‐MB‐231 [1] = assay: Internalization of CF‐labeled peptide, flow cytometry and confocal microscopy; type: cell-based, human; settings: CF‐labeled peptide 1 µM, flow cytometry
In short: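 Cells seeded 5.0 × 10⁴ per well for 24 h, then washed. Exposed to CF‐labelled peptide (final 1) for 15, 60, 360 and 1440 min at 37 °C, 5% CO₂. Collected and washed; 10 000 cells read by flow cytometry, with autofluorescence subtracted. Duplicates on three independent days.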

BT‐20 = assay: CellTiter‐Blue cell viability assay; type: cell-based, human; settings: read-out: IC50 (µM) BT‐20, 24 h, peptide 0.01 to 100 µM, serum‐free medium
In short: (§1)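 Cells were seeded per mL as follows: BT‑20, SKBR3 and Hs68 at 1.5×10⁵; BT‑474 at 3.0×10⁵; MCF 10A at 4.0×10⁵; MDA‑MB‑231 at 1.0×10⁵. After 24 h, wells were PBS‑washed twice and exposed to test compound in complete serum‑free medium for 24 h at 37 °C, 5% CO₂. CellTiter‑Blue was added for 3 h and fluorescence read at 560/590 nm. Untreated cells set 100%, 1% Triton X‑100 set 0%. IC50 came from a log(inhibitor)–normalized response fit, using independent cultures on different days.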

[2] = tested on: human red blood cells (RBCs); assay: Hemolytic activity; type: cell-based; settings: 100 µM peptide, human RBCs 0.25% v/v in PBS pH 7.4, 24 h, 37 °C
In short: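 Blood spun 1000 g for 10 min at 4 °C and washed three times. RBCs held at 0.25% v/v in PBS pH 7.4 with a peptide series (0.01–100), 24 h at 37 °C with gentle agitation. After spinning 1000 g for 5 min at 4 °C, supernatant hemoglobin read at A415. PBS is 0% and 1% Triton X‐100 is 100%; melittin served as peptide control. % = (A − Aneg)/(Apos − Aneg) × 100.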

BT‐474 = assay: CellTiter‐Blue cell viability assay; type: cell-based, human; settings: read-out: IC50 (µM) BT‐474, 24 h, peptide 0.01 to 100 µM, serum‐free medium
In short: as §1

MCF 10A = assay: CellTiter‐Blue cell viability assay; type: cell-based, human; settings: read-out: IC50 (µM) MCF 10A, 24 h, peptide 0.01 to 100 µM, serum‐free medium
In short: as §1

SKBR3 = assay: CellTiter‐Blue cell viability assay; type: cell-based, human; settings: read-out: IC50 (µM) SKBR3, 24 h, peptide 0.01 to 100 µM, serum‐free medium
In short: as §1

MDA‐MB‐231 [3] = assay: CellTiter‐Blue cell viability assay; type: cell-based, human; settings: read-out: IC50 (µM) MDA‐MB‐231, 24 h, peptide 0.01 to 100 µM, serum‐free medium
In short: as §1

Hs68 = assay: CellTiter‐Blue cell viability assay; type: cell-based, human; settings: read-out: IC50 (µM) Hs68, 24 h, peptide 0.01 to 100 µM, serum‐free medium
In short: as §1

“CF‐WRRRYRRWRRRRRWRRRPRR‐amide [CF‐vCPP2319]” was tested, and the “Fluorescence intensity decay with time, MDA‐MB‐231” value (MDA‐MB‐231 [1]) was “decreases slowly during 24 h”.

With `CC(C)C[C@H](NC(=O)CNC(=O)[C@H](CC(C)C)NC(=O)[C@H](CC(C)C)NC(=O)[C@H](CCC(N)=O)NC(=O)[C@H](CCCNC(=N)N)NC(=O)[C@H](CC(C)C)NC(=O)[C@@H](NC(=O)[C@H](CC(C)C)NC(=O)[C@H](CCCNC(=N)N)NC(=O)[C@@H](N)CCCNC(=N)N)[C@@H](C)O)C(=O)NCC(=O)N[C@@H](CO)C(=O)N[C@@H](CCCNC(=N)N)C(=O)N[C@@H](CCCNC(=N)N)C(=O)N[C@@H](CCCNC(=N)N)C(=O)N[C@@H](CCCNC(=N)N)C(=O)N[C@@H](CCCNC(=N)N)C(=O)N[C@@H](CO)C(=O)N[C@@H](CCCNC(=N)N)C(N)=O` [vCPP0769] (H-RRLTLRQLLGLGSRRRRRSR-NH2) the IC50 (BT‐20) was 3.5 ± 1.5 µM, the “H max (% hemolysis at the highest concentration tested)” value [2] was 56.2 ± 1.5% and the IC50 (BT‐474) was 37.5 ± 1.7 µM. The IC50 (MCF 10A) was 55.4 ± 1.7 µM, the IC50 (SKBR3) was 21.1 ± 2 µM and the IC50 (MDA‐MB‐231 [3]) was 9 ± 0.1 µM. The IC50 (Hs68) was 53.4 ± 0.7 µM.

In the case of `C[C@H](NC(=O)[C@H](CCCCN)NC(=O)[C@H](Cc1ccc(O)cc1)NC(=O)[C@H](CCCCN)NC(=O)[C@H](CCCCN)NC(=O)[C@H](CCCCN)NC(=O)[C@H](Cc1ccc(O)cc1)NC(=O)[C@H](CCCNC(=N)N)NC(=O)[C@H](CCCCN)NC(=O)[C@@H](N)CCCCN)C(=O)N[C@@H](Cc1ccc(O)cc1)C(=O)N[C@@H](CCCCN)C(=O)N1CCC[C@H]1C(=O)N[C@@H](Cc1ccc(O)cc1)C(=O)N[C@@H](CCCCN)C(=O)N[C@@H](CCCCN)C(=O)N[C@@H](CCCCN)C(=O)N[C@@H](CCCCN)C(=O)N[C@@H](CCCCN)C(=O)N[C@@H](Cc1ccccc1)C(N)=O` [vCPP0275] (H-KKRYKKKYKAYKPYKKKKKF-NH2), the IC50 (BT‐20) is reported as 44.8 ± 1.1 µM, the “H max (% hemolysis at the highest concentration tested)” value [2] is reported as 14.6 ± 0.9% and the IC50 (BT‐474) is reported as greater than 100 µM. The IC50 (MCF 10A) was greater than 100 µM, the IC50 (SKBR3) was 34 ± 1 µM and the IC50 (MDA‐MB‐231 [3]) was greater than 100 µM. The IC50 (Hs68) was greater than 100 µM.
